From ChEMBL document CHEMBL1141097, “Indole-3-acetic acid antagonists of the prostaglandin D2 receptor CRTH2” (J Med Chem, 2005)

Legend:
[1] = target: T1, Prostaglandin D2 receptor (Homo sapiens, UniProt Q13258); assay: Binding affinity towards human DP receptor expressed in CHO cells; assay type: cell-based
T1 sequence (Q13258 whole entry): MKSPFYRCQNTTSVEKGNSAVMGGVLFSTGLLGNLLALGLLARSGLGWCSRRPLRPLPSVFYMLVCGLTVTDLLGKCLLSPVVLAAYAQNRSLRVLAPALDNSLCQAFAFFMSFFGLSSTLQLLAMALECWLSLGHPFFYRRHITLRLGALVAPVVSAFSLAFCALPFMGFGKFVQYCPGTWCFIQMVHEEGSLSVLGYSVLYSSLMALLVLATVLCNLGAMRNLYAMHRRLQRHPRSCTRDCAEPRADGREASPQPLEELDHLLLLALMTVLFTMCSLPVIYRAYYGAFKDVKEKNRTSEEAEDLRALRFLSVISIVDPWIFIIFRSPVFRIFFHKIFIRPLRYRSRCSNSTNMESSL
Method in brief: (§1)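 Radioligand binding on membranes from CHO cells expressing recombinant human CRTH2 or human DP receptor, reported as Ki.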

[2] = target: T2, Prostaglandin D2 receptor 2 (Homo sapiens, UniProt Q9Y5Y4); assay: Binding affinity towards human CRTH2 receptor expressed in CHO cells; assay type: cell-based; method in brief: as §1
T2 sequence (Q9Y5Y4 whole entry): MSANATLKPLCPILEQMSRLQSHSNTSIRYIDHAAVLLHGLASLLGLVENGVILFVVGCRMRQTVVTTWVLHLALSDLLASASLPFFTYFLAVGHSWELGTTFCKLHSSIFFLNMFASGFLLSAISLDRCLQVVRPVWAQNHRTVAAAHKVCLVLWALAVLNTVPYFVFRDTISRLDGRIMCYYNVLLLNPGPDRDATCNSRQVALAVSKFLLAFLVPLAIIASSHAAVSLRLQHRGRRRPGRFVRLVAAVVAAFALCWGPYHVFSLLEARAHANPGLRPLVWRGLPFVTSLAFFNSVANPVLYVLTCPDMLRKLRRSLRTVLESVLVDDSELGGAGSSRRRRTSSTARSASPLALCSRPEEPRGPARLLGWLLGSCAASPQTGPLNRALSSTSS

[3] = target: T2, Prostaglandin D2 receptor 2; assay: Concentration required to inhibit PGD-2 (10 nM) stimulated [Ca2+] flux in CHO cells expressing human CRTH2 receptor; assay type: cell-based
Method in brief: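 CHO cells expressing human CRTH2 were stimulated with 10 nM PGD2 and calcium mobilization was read. Inhibition is expressed as IC50. Antagonism was also tested by parallel shifts of the PGD2 dose–response curve with increasing antagonist (pA2).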

[4] = Oral bioavailability upon p.o. dose of 10 mg/kg in rats; assay type: ADME, organism-based; conditions: rat, in vivo
[5] = Area under curve for the compound upon i.v. dose of 1 mg/kg in rats; assay type: ADME, organism-based; parameters: dose 1 mg/kg, route intravenous; conditions: rat, in vivo, iv
Method in brief: (§2)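 Rats given a single dose, 1 mg/kg intravenous or 10 mg/kg oral, then sampled for plasma levels. Cmax, Tmax and AUCinf come from the plasma concentration–time profile.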

[6] = Area under curve for the compound upon p.o. dose of 10 mg/kg in rats; assay type: ADME, organism-based; parameters: dose 10 mg/kg, route oral; conditions: rat, in vivo, po; method in brief: as §2
[7] = Time taken by the compound to reach its maximum concentration in plasma upon p.o. dose of 10 mg/kg in rats; assay type: ADME, organism-based; parameters: dose 10 mg/kg, route oral; conditions: rat, po; method in brief: as §2
[8] = Maximum plasma concentration upon i.v. dose of 1 mg/kg in rats; assay type: ADME, organism-based; parameters: dose 1 mg/kg, route intravenous; conditions: rat, iv; method in brief: as §2
[9] = Maximum plasma concentration upon p.o. dose of 10 mg/kg in rats; assay type: ADME, organism-based; parameters: dose 10 mg/kg, route oral; conditions: rat, po; method in brief: as §2
[10] = target: T2, Prostaglandin D2 receptor 2; assay: Binding affinity towards human CRTH2 receptor expressed in CHO cells; range 25 nM to 8 uM; assay type: cell-based
[11] = target: T2, Prostaglandin D2 receptor 2; assay: In vitro agonist potency towards human CRTH2 receptor expressed in CHO cells; range 15 to 50 nM

## Cc1ccc(S(=O)(=O)n2c(C)c(CC(=O)O)c3cc(F)ccc32)cc1
[1]
  Ki: > 10000 nM
[2]
  Ki: 457 nM
[3]
  IC50: 2180 nM

## Cc1nc(S(=O)(=O)n2c(C)c(CC(=O)O)c3cc(F)ccc32)cn1C
[1]
  Ki: > 10000 nM
[2]
  Ki: 2980 nM
[3]
  IC50: > 10000 nM

## CCCCS(=O)(=O)n1c(C)c(CC(=O)O)c2cc(F)ccc21
[1]
  Ki: > 10000 nM
[2]
  Ki: 634 nM
[3]
  IC50: 842 nM

## Cc1c(CC(=O)O)c2cc(F)ccc2n1S(=O)(=O)c1cccc(F)c1
[1]
  Ki: 6890 nM
[2]
  Ki: 225 nM
[3]
  IC50: 639 nM

## Cc1c(CC(=O)O)c2cc(F)ccc2n1S(=O)(=O)c1ccc(S(C)(=O)=O)cc1
[1]
  Ki: > 10000 nM
[2]
  Ki: 68 nM
[4]
  bioavailability: 56%
[3]
  IC50: 158 nM
[5]
  AUC: 619 ng·h/mL
[6]
  AUC: 3480 ng·h/mL
[7]
  Tmax: 1.8 h
[8]
  Cmax: 1800 ng/mL
[9]
  Cmax: 332 ng/mL

## Cc1c(CC(=O)O)c2cc(F)ccc2n1S(=O)(=O)c1ccccc1
[1]
  Ki: 4860 nM
[2]
  Ki: 250 nM
[3]
  IC50: 987 nM

## Cc1c(CC(=O)O)c2cc(F)ccc2n1S(=O)(=O)c1ccc(Cl)cc1
[1]
  Ki: 8460 nM
[2]
  Ki: 29 nM
[3]
  IC50: 26 nM

## COc1ccc(S(=O)(=O)n2c(C)c(CC(=O)O)c3cc(F)ccc32)cc1
[1]
  Ki: 7710 nM
[2]
  Ki: 299 nM
[3]
  IC50: 318 nM

## Cc1c(CC(=O)O)c2cc(F)ccc2n1S(=O)(=O)c1ccc(F)cc1
[1]
  Ki: > 10000 nM
[2]
  Ki: 71 nM
[3]
  IC50: 158 nM

## O=C(O)C[C@@H]1CCn2c1c(Sc1ccc(Cl)cc1)c1ccc(F)cc12
[2]
  Ki: 0.8 nM

## Cc1c(CC(=O)O)c2cc(F)ccc2n1S(=O)(=O)c1cc(Cl)ccc1Cl
[1]
  Ki: 1870 nM
[2]
  Ki: 19 nM
[3]
  IC50: 44 nM

## COc1ccc2c(c1)c(CC(=O)O)c(C)n2C(=O)c1ccc(Cl)cc1 [INDOMETHACIN]
[10]
  Ki: 8000 nM
[11]
  EC50: 50 nM

## CSc1ccc(C=C2C(C)=C(CC(=O)O)c3cc(F)ccc32)cc1 [SULINDAC SULFIDE]
[2]
  Ki: 3500 nM
